Data published in ChEMBL document CHEMBL5126619, “An Unexpected Deuterium-Induced Metabolic Switch in Doxophylline” (ACS Med Chem Lett, 2022).
The source made the active and inactive calls.

How the values were obtained:
Mus musculus [1] = experiment: (§1) Antifibrotic activity against BLM-induced lung injury C57BL/6 mouse model assessed as reduction in collagen thickness at 80 mg/kg, po qd pretreated with compound for 1 hr followed by BLM treatment and measured on day 21 by Masson trichrome staining based analysis; type: functional, organism-based; conditions: time 21.0 day
Summary of the method: (§2)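 BLM model: pharyngeal aspiration 0.02U/50µl; oral daily dosing in saline from 1 h pre-BLM; day 21 sacrifice. Lungs fixed 48 h in 10% buffered formalin at room temperature, paraffin-embedded, 4 µm sections. Stains: H&E for infiltrate, Masson's trichrome or Picrosirius Red for stromal fibres.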

Mus musculus [2] = experiment: Inhibition of Pseudomonas aeruginosa-induced apoptosis in C57BL/6 mouse at 80 mg/kg, os qd pretreated with compound for 1 hr followed by Pseudomonas aeruginosa instillation and measured after 7 days by TUNEL assay; type: functional, organism-based; conditions: time 7.0 day, tested as the 2H-labelled form
Summary of the method: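 Lung sections from the day-7 Pseudomonas model (oral 80 mg/kg daily) treated with 15 µg/ml proteinase K for 15 min at RT, then 3% H2O2 for 5 min. TdT with biotinylated dUTP applied, 37 °C 90 min. HRP-conjugated antibody 30 min, then DAB. TUNEL-positive cells quantified.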

Mus musculus [3] = experiment: (§3) Antifibrotic activity against Pseudomonas aeruginosa-induced pulmonary fibrosis C57BL/6 mouse model assessed as effect on collagen deposition at 80 mg/kg, os qd pretreated with compound for 1 hr followed by Pseudomonas aeruginosa instillation and measured after 7 days by Masson trichrome staining based analysis; type: functional, organism-based; conditions: time 7.0 day, tested as the 2H-labelled form
Mus musculus [4] = experiment: Antifibrotic activity against BLM-induced lung injury C57BL/6 mouse model assessed as decrease in inflammatory interstitial infiltrate at 80 mg/kg, po qd pretreated with compound for 1 hr followed by BLM treatment and measured on day 21 by H and E staining based histological analysis; type: functional, organism-based; conditions: time 21.0 day; summary of the method: as §2
Mus musculus [5] = experiment: as §3, with “reduction in accumulation of immune cells bronchoalveolar lavage” for “effect on collagen deposition”, “trypan blue” for “Masson trichrome”, “based hemocytometer” for “based”; type: functional, organism-based; conditions: time 7.0 day
Summary of the method: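 Day 7 after trans-tracheal Pseudomonas bead instillation, with oral 80 mg/kg daily dosing. Trachea cannulated, lungs washed once with 0.5 mL Dulbecco's PBS. Fluid spun, then total pelleted cells counted with trypan blue on a hemocytometer.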

Mus musculus [6] = experiment: as §3, with “decrease in lung inflammation” for “effect on collagen deposition”, “immunohistochemistry” for “Masson trichrome staining based”; type: functional, organism-based; conditions: time 7.0 day
Mus musculus [7] = experiment: Antifibrotic activity against Pseudomonas aeruginosa-induced pulmonary fibrosis C57BL/6 mouse model assessed as effect on nitrotyrosine expression at 80 mg/kg, os qd […] and measured after 7 days by immunohistochemistry analysis; type: functional, organism-based; conditions: time 7.0 day, tested as the 2H-labelled form
Summary of the method: (§4)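 Mucoid P. aeruginosa NH57388A in agar beads, ~1×10^6 CFU per mouse, given trans-tracheally under isoflurane. Compound 80 mg/kg orally daily from 1 h post-instillation for 7 days, n=10. Lung sections 8 µm from formaldehyde-fixed paraffin blocks. Anti-nitrotyrosine or anti-PAR 1:500 overnight, avidin-biotin peroxidase detection. Densitometry of positive pixels; mean ± S.E.M.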

Mus musculus [8] = experiment: Antifibrotic activity against Pseudomonas aeruginosa-induced pulmonary fibrosis C57BL/6 mouse model assessed as effect on poly(ADP-ribose) polymerase level at 80 mg/kg, os qd […] and measured after 7 days by immunohistochemistry analysis; type: functional, organism-based; conditions: time 7.0 day, tested as the 2H-labelled form; summary of the method: as §4
Mus musculus [9] = experiment: as §3, with “reduction in inflammatory interstitial infiltrate” for “effect on collagen deposition”, “H and E” for “Masson trichrome”, “based histological” for “based”; type: functional, organism-based; conditions: time 7.0 day
Summary of the method: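 Pseudomonas bead lung model, day 7, with oral 80 mg/kg daily treatment. Biopsies fixed in 10% formaldehyde in PBS at room temperature and stained with H&E. Five random fields per sample at ×100 scored for severity by a blinded observer.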

Mus musculus [10] = experiment: Antifibrotic activity against BLM-induced lung injury C57BL/6 mouse model assessed as reduction in collagen thickness at 80 mg/kg, po qd pretreated with compound for 1 hr followed by BLM treatment and measured on day 21 by picrosirius red staining method; type: functional, organism-based; conditions: time 21.0 day; summary of the method: as §2
Mus musculus [11] = experiment: as §1, with “accumulation of immune cells bronchoalveolar lavage” for “collagen thickness”, “trypan blue” for “Masson trichrome”, “based hemocytometer” for “based”; type: functional, organism-based
Summary of the method: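 BLM model with aspiration, oral daily dosing in saline from 1 h pre-challenge, and day-21 endpoint. Lavage via tracheal cannula with 1 mL aliquots of ice-cold Ca/Mg-free phosphate medium, pH 7.4. Cells pelleted at 500×g, 5 min, 4 °C, then washed and resuspended. Counted by trypan blue exclusion on a hemocytometer.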

Mus musculus [12] = experiment: Antifibrotic activity against Pseudomonas aeruginosa-induced pulmonary fibrosis C57BL/6 mouse model assessed as reduction in MPO level at 80 mg/kg, os qd […] and measured after 7 days by spectrophotometric analysis; type: functional, organism-based; conditions: time 7.0 day, tested as the 2H-labelled form
Summary of the method: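 Pseudomonas bead model, 80 mg/kg oral daily for 7 days from 1 h post-instillation. Lungs homogenized in 0.5% HTAB/10 mM potassium phosphate pH 7 and spun 20,000×g, 30 min, 4 °C. Supernatant reacted with 0.1 mM H2O2 and 1.6 mM tetramethylbenzidine, A650 read. Unit = 1 µmol H2O2 degraded/min at 37 °C; per g wet tissue.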

Mus musculus [13] = experiment: Antifibrotic activity against BLM-induced lung injury C57BL/6 mouse model assessed as reduction in lung wet/dry ratio by measuring liquid accumulation at 80 mg/kg, po qd pretreated with compound for 1 hr followed by BLM treatment and measured on day 21; type: functional, organism-based; conditions: time 21.0 day
Summary of the method: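 At day 21 after BLM aspiration (compound given orally daily from 1 h pre-BLM), lungs harvested free of extraneous tissue and weighed wet. Dried 72 h at 100°C and reweighed. Water content = wet minus dry weight.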

Mus musculus [14] = experiment: Antifibrotic activity against BLM-induced lung injury C57BL/6 mouse model assessed as decrease in MPO level at 80 mg/kg, po qd pretreated with compound for 1 hr followed by BLM treatment and measured on day 21 by colorimetric assay; type: functional, organism-based; conditions: time 21.0 day
Summary of the method: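 BLM 0.02U/50µl given by pharyngeal aspiration under isoflurane. Compound in 0.9% NaCl, or saline vehicle, by gavage 1 h before BLM, then daily. Mice killed day 21. Lung MPO measured with a colorimetric kit per the manufacturer. Unit = enzyme degrading 1 μM peroxide/min at 37°C, expressed as U/mg wet tissue.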

[15] = Drug metabolism in mouse plasma assessed as Theophylline formation measured upto 4 hrs; type: ADME, cell-free
Summary of the method: (§5)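 Plasma from mice dosed 20 mg/Kg i.v. or 80 mg/Kg by oral gavage, sampled sublingually under isoflurane pre-dose to 24 h (n=3), K3EDTA. Caffeine internal standard, trichloroacetic acid precipitation. Kinetex C18 UHPLC-MS, positive full-scan/PRM. Metabolites quantified against calibration curves.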

[16] = Drug metabolism in mouse plasma assessed as dm-doxophylline formation measured upto 4 hrs; type: ADME, cell-free; summary of the method: as §5
[17] = Drug metabolism in mouse plasma assessed as 7-theophylline acetic acid formation by measuring fold increase measured at 30 mins; type: ADME, cell-free; conditions: 0.5 h; summary of the method: as §5
[18] = Drug metabolism in mouse plasma assessed as Etophylline formation measured upto 4 hrs; type: ADME, cell-free; summary of the method: as §5
[19] = Drug metabolism in mouse plasma assessed as 7-((1,3-dioxol-2-yl)methyl)-1,3-dimethyl-1H-purine-2,6(3H,7H)-dione formation measured upto 6 hrs; type: ADME, cell-free

Cn1c(=O)c2c(ncn2CC2OCCO2)n(C)c1=O
active: Activity (Mus musculus [1]) | Activity (Mus musculus [1]; tested as the 2H-labelled form) | inhibition (Mus musculus [2]) | Activity (Mus musculus [3]) | Activity (Mus musculus [4]) | Activity (Mus musculus [4]; tested as the 2H-labelled form) | Activity (Mus musculus [5]) | Activity (Mus musculus [5]; tested as the 2H-labelled form) | Activity (Mus musculus [6]) | Activity (Mus musculus [6]; tested as the 2H-labelled form) | Activity (Mus musculus [7]) | Activity (Mus musculus [8]) | Activity (Mus musculus [9]) | Activity (Mus musculus [9]; tested as the 2H-labelled form) | Activity (Mus musculus [10]) | Activity (Mus musculus [10]; tested as the 2H-labelled form) | Activity (Mus musculus [11]) | Activity (Mus musculus [11]; tested as the 2H-labelled form) | Activity (Mus musculus [12]) | Activity (Mus musculus [13]) | Activity (Mus musculus [13]; tested as the 2H-labelled form) | Activity (Mus musculus [14]) | Activity (Mus musculus [14]; tested as the 2H-labelled form)

[2H]C1([2H])OC(Cn2cnc3c2c(=O)n(C)c(=O)n3C)OC1([2H])[2H]
3: fold change (FC) [17]
Metabolite_Notdetected: Drug metabolism [18] | Drug metabolism [19]
Metabolite_Detected: Drug metabolism [15] | Drug metabolism [16]
